Published values collected from several papers.
Protocols differ between the studies behind these lines.
Read-out: cell growth or viability

| Structure (SMILES) | cell line | technique | time | IC50 |
| --- | --- | --- | --- | --- |
| CCOC(=O)c1c(C)nc2ccc(-c3ccc(F)cc3F)cc2c1O | MCF-10A | MTT | 48 h | ≥ 100 µM |
| Cc1ccc(S(=O)(=O)n2cc(/C=N/NC(=O)c3ccccc3C)c3ccccc32)cc1 | MCF-10A | MTT | 48 h | > 50 µM |
| COc1cccc2c1C(=O)c1c(O)c3c(c(O)c1C2=O)C[C@@](O)(C(=O)CO)C[C@@H]3O[C@H]1C[C@H](N)[C@H](O)[C@H](C)O1 | MDCK | neutral red | 48 h | 70 µM |
| CC(=O)O[C@@]12CO[C@@H]1C[C@H](O)[C@@]1(C)C(=O)[C@H](O)C3=C(C)[C@@H](OC(=O)[C@H](O)[C@@H](NC(=O)OC(C)(C)C)c4ccccc4)C[C@@](O)([C@@H](OC(=O)c4ccccc4)[C@H]21)C3(C)C | MCF-10A | MTT | 48 h | > 100 µM |
| Cc1ccc(S(=O)(=O)n2cc(/C=N/NC(=O)Cc3cc(F)cc(F)c3)c3ccccc32)cc1 | MCF-10A | MTT | 48 h | > 50 µM |
| Cc1ncsc1-c1ccc(CNC(=O)[C@@H]2C[C@@H](O)CN2C(=O)[C@@H](NC(=O)C2(F)CC2)C(C)(C)C)c(OCCOc2ccc(CN3CCN(c4cc(-c5ccccc5O)nnc4N)CC3)cc2)c1 | VCaP | ATP luminescence | 7 days | 0.0246 µM |
| NC(=S)N/N=C1\C(=O)N(CCn2ncc3c(=O)[nH]cnc32)c2ccc(Cl)cc21 | BALB/3T3 clone A31 | SRB | 72 h | 14.3 µg/mL |
| CC(C)(C)[C@H](NC(=O)/C=C/c1ccc(OP(=O)(O)O)cc1)C(=O)N1CCC[C@H]1C(=O)N(c1ccccc1)c1ccc(I)cc1 | JHH7 | CCK-8 | – | 3.07 µM |
| Cc1ccc(S(=O)(=O)n2cc(/C=N/NC(=O)Cc3ccc(F)cc3F)c3ccccc32)cc1 | MCF-10A | MTT | 48 h | > 50 µM |
| COc1ccc2c(c1)C(=O)C(=O)N2CCn1ncc2c(=O)[nH]cnc21 | BALB/3T3 clone A31 | SRB | 72 h | 21.7 µg/mL |
| N#Cc1ccc(-c2cc(CNc3cccc4cccnc34)on2)cc1 | K562 | MTS | 72 h | 11.1 µM |
| Cc1ccc(S(=O)(=O)n2cc(/C=N/NC(=O)c3cccnc3)c3ccccc32)cc1 | MCF-10A | MTT | 48 h | > 50 µM |
| Clc1ccc(-c2cc(CNc3cccc4cccnc34)on2)c(Cl)c1 | K562 | MTS | 72 h | 33 µM |
| Cc1ccc(S(=O)(=O)n2cc(/C=N/NC(=O)c3ccc(C(F)(F)F)cc3)c3ccccc32)cc1 | MCF-10A | MTT | 48 h | > 50 µM |
| Nc1ncnc2c1ncn2CCN1C(=O)C(=O)c2cc(Cl)ccc21 | BALB/3T3 clone A31 | SRB | 72 h | 24.4 µg/mL |
| CC(=O)c1ccc2cc(S(=O)(=O)Nc3ccccn3)ccc2c1 | MDCK | neutral red | 48 h | 88.8 µM |
| COc1cc([C@@H]2c3cc4c(cc3[C@@H](O[C@@H]3O[C@@H]5CO[C@@H](C)O[C@H]5[C@H](O)[C@H]3O)[C@H]3COC(=O)[C@H]23)OCO4)cc(OC)c1O | K562 | MTS | 72 h | 0.03 µM |
| COc1ccc2c(c1)C(=O)C(=O)N2CCn1cnc2c(N)ncnc21 | BALB/3T3 clone A31 | SRB | 72 h | 55.3 µg/mL |
| CC(C)[C@@H](C)NC(=O)c1cc(-c2cc3ccccc3n2C)cc(C(=O)NCCc2ccccn2)n1 | JHH7 | CCK-8 | – | 25.3 µM |
| CC(=O)c1ccc2cc(S(=O)(=O)Nc3ccc(F)cc3)ccc2c1 | MDCK | neutral red | 48 h | 93.4 µM |
| Nc1nnc(-c2ccccc2O)cc1N1CC2CCC(C1)N2c1ccnc(F)c1 | VCaP | ATP luminescence | 7 days | > 1 µM |
| COc1cccc2c1C(=O)c1c(O)c3c(c(O)c1C2=O)C[C@@](O)(C(=O)CO)C[C@@H]3O[C@H]1C[C@H](N)[C@H](O)[C@H](C)O1 | NCI-H446 | – | 96 h | 0.0365 µM |
| Cc1ccc(S(=O)(=O)n2cc(/C=N/NC(=O)c3ccc(Br)cc3)c3ccccc32)cc1 | MCF-10A | MTT | 48 h | > 50 µM |
| CC(C)[C@@H]1NC(=O)/C(=C/c2cnc[nH]2)NC1=O | NCI-H446 | SRB | – | > 15 µM |
| COc1ccc(NS(=O)(=O)c2ccc3cc(C(C)=O)ccc3c2)cc1 | MDCK | neutral red | 48 h | 18.2 µM |
| FC(F)(F)c1ccc(-c2cc(COc3cc(C(F)(F)F)nc4ccccc34)on2)cc1 | K562 | MTS | 72 h | > 100 µM |
| CC(C)[C@@H]1NC(=O)[C@H](Cc2c[nH]cn2)NC1=O | NCI-H446 | SRB | – | > 15 µM |
| Cc1ccc(S(=O)(=O)n2cc(/C=N/NC(=O)c3ccco3)c3ccccc32)cc1 | MCF-10A | MTT | 48 h | > 50 µM |
| O=C1C(=O)N(CCn2ncc3c(=O)[nH]cnc32)c2ccccc21 | BALB/3T3 clone A31 | SRB | 72 h | 23.1 µg/mL |
| Nc1ccn([C@@H]2O[C@H](CO)[C@@H](O)C2(F)F)c(=O)n1 | 4T1 | MTT | 24 h | 5.78 µg/mL |
